Screening results (PubChem)
MEX-5 binding: C. elegans MEX-5 TCR-2 RNA binding activity. Q9XUB2. actives 0.38% (n = 300,000). MEX-5/FITC-TCR2 RNA binding, fluorescence polarization; hits give low values. activity score (negative = inhibition of binding), % at 10 µM. AID 1832;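 active = inhibition past about -25% in most replicates, and total fluorescence under double the plate's negative control median, limit read from the data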
Target sequence (Q9XUB2 whole entry, looked up): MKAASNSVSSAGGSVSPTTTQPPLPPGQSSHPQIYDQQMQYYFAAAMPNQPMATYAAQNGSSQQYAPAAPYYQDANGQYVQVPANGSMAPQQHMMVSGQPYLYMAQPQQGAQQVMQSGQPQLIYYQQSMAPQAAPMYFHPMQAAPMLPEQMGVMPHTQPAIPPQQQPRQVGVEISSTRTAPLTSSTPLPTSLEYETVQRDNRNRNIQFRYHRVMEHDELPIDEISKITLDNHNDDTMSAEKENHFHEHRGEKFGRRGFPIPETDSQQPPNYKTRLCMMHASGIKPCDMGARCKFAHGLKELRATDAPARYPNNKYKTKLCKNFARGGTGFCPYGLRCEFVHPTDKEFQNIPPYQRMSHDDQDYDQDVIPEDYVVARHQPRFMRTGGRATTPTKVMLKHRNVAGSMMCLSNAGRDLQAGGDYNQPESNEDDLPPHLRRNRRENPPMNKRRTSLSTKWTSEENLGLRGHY
HCV core dimer: HCV core protein dimerization inhibition. TR-FRET GST/Flag-core106 dimerization, 1536-well. inhibition, % at 5 µM. actives 0.33% (n = 300,000);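 active = inhibition above the mean of all tested compounds plus 3 SD, set per screening campaign, cut at about 45% in these data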
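Assay system: GST-tagged and Flag-tagged HCV core protein residues 1-106 / Times: compound-protein-antibody incubation 4 h at 22.5 °C / Signal: time-resolved FRET, ex 340 nm, em 617 and 671 nm / Evaluation: % inhibition based on acceptor/donor emission ratio / Benchmarks: wells lacking GST-core106 and wells with excess unlabelled core106 / Repeats: singlicate, one well per compound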
EBNA-1 inh: blocks EBNA-1 binding to DNA. EBNA-1 DNA binding, fluorescence polarization. inhibition, % at 14.8 µM. actives 0.34% (n = 300,000). AID 1950; in the data active = inhibition above about 28%
ZTA counter: blocks Epstein-Barr virus ZTA, an EBNA-1 counter-screen; inhibition, % at 11 µM; AID 2234; actives 0.15% (n = 320,000); ZTA-DNA binding, fluorescence polarization; in the data active = inhibition above about 33%
EBV gp42 inh: blocks Epstein-Barr virus glycoprotein 42 binding | Q1HVG2 | Fluorescence polarization binding assay, mP read-out | inhibition, % (tested at 21.74 µM) | actives 0.42% (n = 220,000) | AID 1085; in the data active = inhibition above about 50%
Target sequence (Q1HVG2 whole entry, looked up): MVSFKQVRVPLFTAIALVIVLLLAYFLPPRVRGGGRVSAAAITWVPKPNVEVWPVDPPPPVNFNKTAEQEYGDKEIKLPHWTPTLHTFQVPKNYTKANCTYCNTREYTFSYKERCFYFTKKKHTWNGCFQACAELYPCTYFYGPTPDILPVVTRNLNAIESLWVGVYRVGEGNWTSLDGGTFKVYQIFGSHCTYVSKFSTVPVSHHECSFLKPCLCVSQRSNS
HCV NS3 hel inh: HCV NS3 helicase inhibition; NS3 helicase DNA unwinding, Cy5 molecular beacon fluorescence; inhibition, % at 10.9 µM; actives 0.56% (n = 290,000);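 active = inhibition above the mean of all tested compounds plus 3 SD, set per campaign, cut at about 35% in these data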
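Compound dosing – single dose, 10.9 µM nominal final, DMSO 0.8% final · System – NS3 helicase fragment of HCV · Buffer or medium – MOPS pH 6.5, MgCl2, DTT, Tween20, BSA · Signal – Cy5 beacon fluorescence read at start and 1 h · Also added – annealed dual-labelled DNA beacon duplex, ATP-started · Schedule – 1 h at 25 °C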
EBNA-1 inh conf: EBNA-1 (EBV) inhibition, confirmation | inhibition, % at 14.8 µM | Recombinant EBNA-1 DBD, Cy5-DNA fluorescence polarization | shares compounds with EBNA-1 inh | actives 35% (n = 830);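 active = mean inhibition across replicates above a set limit taken from the earlier primary screen, cut at about 28% in these data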
ZTA counter trip: counter-screen for EBNA-1 inhibitors: Epstein-Barr virus ZTA inhibitors, triplicate; Zta-ZRE DNA binding, Cy5 fluorescence polarization; 830 tested, under 10 active; shares compounds with EBNA-1 inh; inhibition, % at 11.1 µM;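 active = mean inhibition over triplicates above a set limit taken from the primary EBNA-1 screen, cut at about 37% in these data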;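 note: purified full length Zta protein with Cy5 labeled ZRE DNA probe; inhibitors lower polarization by freeing the labeled DNA probe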
Large screens that a line does not name were inactive (follow-up assays come after a bar, where shown). Only some compounds are listed: those with a hit (about 1.7% of all), similar ones and a draw of the others.

CCOC(=O)Cc1csc(NC(=O)c2ccc(C)c(S(=O)(=O)N3CCOCC3)c2)n1	none (no result: MEX-5 binding, HCV core dimer, EBNA-1 inh, EBV gp42 inh, HCV NS3 hel inh)
CCCCOc1ccc(C(=O)Nn2c(-c3cccs3)nc3ccccc3c2=O)cc1	EBNA-1 inh 95.3 | EBNA-1 inh conf 40.9 | ZTA counter trip inactive
CCc1ccc(N2CC(C(=O)Nc3ccc(S(=O)(=O)NCC4CCCO4)cc3)CC2=O)cc1 (stereo unspecified)	EBNA-1 inh 94 (no result: EBV gp42 inh) | EBNA-1 inh conf 29 | ZTA counter trip inactive
CN1C(=O)N(C)C2(c3ccccc3)Nn3c(s/c(=C/c4ccco4)c3=O)=NC12c1ccccc1 (stereo unspecified)	EBNA-1 inh 45 | EBNA-1 inh conf 77 | ZTA counter trip inactive
CC(C)c1ccc(N(C(=O)c2ccco2)C(C(=O)NC2CCCC2)c2ccncc2)cc1 (stereo unspecified)	none (no result: EBV gp42 inh)
N#C/C(=C(/O)c1ccc(Cl)cc1)c1nc2ccccc2[nH]1	none (no result: EBV gp42 inh)
COc1cccc(/C=N/NC(=O)c2ccc(CN3c4cccc5cccc(c45)S3(=O)=O)cc2)c1	EBNA-1 inh 30 | EBNA-1 inh conf inactive | ZTA counter trip inactive
CCCC(=O)N(Cc1cc(=O)[nH]c2ccccc12)c1ccccc1OC	EBNA-1 inh 28.1 (no result: EBV gp42 inh) | EBNA-1 inh conf inactive | ZTA counter trip inactive
Cc1cccc(NC(=O)c2cc(-c3ccc(C)c(C)c3O)n[nH]2)c1	none (no result: HCV core dimer, EBNA-1 inh, ZTA counter, EBV gp42 inh)
CCc1cccc(CC)c1NC(=O)COC(=O)/C(C#N)=C/c1ccc(OC)cc1	EBNA-1 inh 46 | EBNA-1 inh conf inactive | ZTA counter trip inactive
O=C(NCCCCCCNC(=O)c1ccc(Br)s1)c1ccc(Br)s1	EBNA-1 inh 53.1 | EBNA-1 inh conf inactive | ZTA counter trip inactive
COc1ccc(NS(=O)(=O)c2ccc(C)c(C(=O)NCCCN3CCCC3=O)c2)cc1	none (no result: MEX-5 binding, HCV core dimer, EBNA-1 inh, EBV gp42 inh, HCV NS3 hel inh)
CCOc1ccc(CSc2nc(C)cc(COC)c2C#N)cc1OCC	none (no result: EBV gp42 inh)
COc1ccc(S(=O)(=O)N2CCCCC2)cc1NC(=O)c1cccs1	EBNA-1 inh 35.5 (no result: EBV gp42 inh) | EBNA-1 inh conf 31.8 | ZTA counter trip inactive
CC1CC(C)CN(S(=O)(=O)c2ccc(C(=O)NCc3ccc4c(c3)OCO4)cc2)C1 (stereo unspecified)	EBNA-1 inh 53 | EBNA-1 inh conf inactive | ZTA counter trip inactive
C/C(CC(=O)Nc1cc(C)ccn1)=N\NC(=O)c1cccc(C)c1O	none (no result: EBV gp42 inh)
O=C(Cn1nnc(-c2ccccc2NC(=O)c2ccccc2)n1)Nc1ccc2c(c1)OCCO2	EBNA-1 inh 61.3 | EBNA-1 inh conf 60.5 | ZTA counter trip inactive
Cc1ccc(N(Cc2ccc(C(=O)NC3CCCCC3)cc2)S(C)(=O)=O)cc1C	EBNA-1 inh 31 | EBNA-1 inh conf 34 | ZTA counter trip inactive
Cc1ccc(S(=O)(=O)NCCN=Cc2ccc(N(C)C)cc2)cc1	none (no result: EBV gp42 inh)
Nc1nc(-c2ccc3c(c2)CCCC3)cs1	EBNA-1 inh 53.1 (no result: MEX-5 binding) | EBNA-1 inh conf inactive | ZTA counter trip inactive
O=C(NCc1ccc(-c2nc3ccccc3s2)cc1)c1cc2ccccc2o1	EBNA-1 inh 28.2 | EBNA-1 inh conf inactive | ZTA counter trip inactive
COc1ccc(NS(=O)(=O)c2ccc(O)c(NC(=O)c3ccc(S(=O)(=O)N4CCCCCC4)cc3)c2)cc1	EBNA-1 inh 28.3 | EBNA-1 inh conf inactive | ZTA counter trip inactive
COc1ccc(CC(=O)N(Cc2ccccc2)c2ccc(C)cc2)cc1OC	none (no result: EBV gp42 inh)
CCOCC(=O)Nc1ccccc1C(=O)O	none
COc1ccc(Cc2c(Cl)ncnc2Cl)cc1	EBNA-1 inh 32.9 | EBNA-1 inh conf inactive | ZTA counter trip inactive
Cc1cc(=O)oc2c(C)c(OC(C)C(=O)NC(Cc3c[nH]c4ccc(O)cc34)C(=O)O)ccc12 (stereo unspecified)	none (no result: EBV gp42 inh)
CCCN(CC(=O)Nc1ccccc1C)C(=O)CCCc1c[nH]c2ccccc12	none (no result: MEX-5 binding, HCV core dimer, EBNA-1 inh, EBV gp42 inh, HCV NS3 hel inh)
NS(=O)(=O)c1cccc(NC(=O)COC(=O)Cc2ccc(S(=O)(=O)N3CCCCC3)s2)c1	none
CCC(C)(C)c1ccc(OC(=O)c2cccnc2Cl)cc1	none (no result: EBV gp42 inh)
Cc1ccc2nc(-c3ccc(NC(=O)C(C)N4C(=O)c5ccccc5C4=O)cc3)sc2c1 (stereo unspecified)	EBNA-1 inh 32.8 | EBNA-1 inh conf inactive | ZTA counter trip inactive
Cc1noc(C)c1COC(=O)c1csc2c1CCC(C)C2 (stereo unspecified)	none (no result: MEX-5 binding, HCV core dimer, EBNA-1 inh, EBV gp42 inh, HCV NS3 hel inh)
Cc1ccc(C(=O)COC(=O)CNC(=O)CN2C(=O)c3ccccc3C2=O)cc1	EBNA-1 inh 33 | EBNA-1 inh conf 28 | ZTA counter trip inactive
S=C(NCc1ccco1)Nc1ccc(Cl)cc1	EBNA-1 inh 31.0 | EBNA-1 inh conf inactive | ZTA counter trip inactive
O=C(NCCCN1CCOCC1)c1ccc2c(c1)N(Cc1ccccc1F)C(=O)c1ccccc1S2=O (stereo unspecified)	none (no result: EBV gp42 inh)
CCOC(=O)c1sc(NC(=O)C2CC2)cc1C	none
Cc1cc(C)n(/N=C/c2c[nH]c3ccccc23)c(=O)c1C#N	EBNA-1 inh 27.8 | EBNA-1 inh conf inactive | ZTA counter trip inactive
Cn1ccc2ccc(C3=CC(=O)C[C@H](c4ccc(F)cc4)C3)cc21	none (no result: MEX-5 binding, HCV core dimer, EBNA-1 inh, EBV gp42 inh, HCV NS3 hel inh)
C=CCOc1ccc(-c2nc3c(c(=O)[nH]c(=O)n3Cc3ccccc3)n2CCCOC)cc1	EBNA-1 inh 29 (no result: EBV gp42 inh) | EBNA-1 inh conf inactive | ZTA counter trip inactive
O=C(N/C(=C/c1ccc(Br)cc1)c1nc2ccccc2[nH]1)c1ccco1	EBNA-1 inh 31.3 | EBNA-1 inh conf 81.8 | ZTA counter trip inactive
Cc1cc(Cl)ccc1OCC(=O)NC(=S)Nc1ccccc1N1CCOCC1	EBNA-1 inh 44.0 | EBNA-1 inh conf 38.0 | ZTA counter trip inactive
O=S(=O)(Nc1c(S(=O)(=O)c2ccccc2)c2nc3ccccc3nc2n1C1CCCCC1)c1ccccc1	none
CC1=NNC(=O)C1CCC(=O)N/N=C/c1ccco1 (stereo unspecified)	none
O=C(c1ccc(CN2CCc3ccccc3C2)cc1)N1CCN(c2ccccc2)CC1	none
Cc1c(C(=O)N2CCN(c3ncccn3)CC2)oc2ccc(Cl)cc12	none (no result: MEX-5 binding, HCV core dimer, EBNA-1 inh, EBV gp42 inh, HCV NS3 hel inh)
O=C(COc1ccccc1)N=C1SC2CS(=O)(=O)CC2N1Cc1ccccc1 (stereo unspecified)	EBNA-1 inh active (no result: EBV gp42 inh) | EBNA-1 inh conf inactive | ZTA counter trip inactive
O=C(/C=C/c1ccc(O)c(O)c1)O[C@@H]1C[C@](O)(C(=O)O)C[C@@H](O)[C@H]1O	none (no result: EBV gp42 inh, HCV NS3 hel inh)
COc1ccc(/C=N/n2cnc3c([nH]c4ccccc43)c2=O)cc1CO	EBNA-1 inh 29 | EBNA-1 inh conf inactive | ZTA counter trip inactive
COc1ccc(C(=O)/C=C/Nc2ccc([N+](=O)[O-])cc2C)c(OC)c1	MEX-5 binding inconclusive
CC(c1ccccc1)N1CC(C(=O)N2CCCC(C(N)=O)C2)CC1=O (stereo unspecified)	none (no result: MEX-5 binding, HCV core dimer, EBNA-1 inh, EBV gp42 inh, HCV NS3 hel inh)
Cc1ccc(S(=O)(=O)N(CC(=O)N/N=C\c2cccs2)c2cccc3cccnc23)cc1	EBNA-1 inh 32.5 | EBNA-1 inh conf 28.3 | ZTA counter trip inactive
O=C(NCCc1ccc(F)cc1)c1ccc2c(=O)n3c(nc2c1)CCC3	EBNA-1 inh 44.9 (no result: EBV gp42 inh, HCV NS3 hel inh) | EBNA-1 inh conf inactive | ZTA counter trip inactive
Cc1cc(C)cc(NC(=S)N2CCN(S(=O)(=O)c3ccccc3)CC2)c1	none (no result: MEX-5 binding, HCV core dimer, EBNA-1 inh, ZTA counter, EBV gp42 inh)
